# Compound activity deposited in PubChem by several laboratories.
# Mdm2 ligase inh = MDM2-luciferase reporter signal enhancers, primary screen, MDM2 E3 ligase inhibitor project, cell-based, luminescence, 1536-well. E3 ubiquitin-protein ligase Mdm2 (Homo sapiens), Q00987. actives 0.11% (n = 210,000). signal enhancement, % at 5 µM. AID 1230, 2008. cell-based MDM2 ubiquitination luciferase reporter, 2 h; 0 = plate control, 100 = twice control, blank-subtracted;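 active = signal enhancement of 30% or more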;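 also: luminescence tracks abundance of the self-degrading MDM2-luciferase fusion protein; higher signal means inhibition of MDM2 E3 ligase activity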
# Target sequence (Q00987 whole entry, looked up, the tested form may be a part): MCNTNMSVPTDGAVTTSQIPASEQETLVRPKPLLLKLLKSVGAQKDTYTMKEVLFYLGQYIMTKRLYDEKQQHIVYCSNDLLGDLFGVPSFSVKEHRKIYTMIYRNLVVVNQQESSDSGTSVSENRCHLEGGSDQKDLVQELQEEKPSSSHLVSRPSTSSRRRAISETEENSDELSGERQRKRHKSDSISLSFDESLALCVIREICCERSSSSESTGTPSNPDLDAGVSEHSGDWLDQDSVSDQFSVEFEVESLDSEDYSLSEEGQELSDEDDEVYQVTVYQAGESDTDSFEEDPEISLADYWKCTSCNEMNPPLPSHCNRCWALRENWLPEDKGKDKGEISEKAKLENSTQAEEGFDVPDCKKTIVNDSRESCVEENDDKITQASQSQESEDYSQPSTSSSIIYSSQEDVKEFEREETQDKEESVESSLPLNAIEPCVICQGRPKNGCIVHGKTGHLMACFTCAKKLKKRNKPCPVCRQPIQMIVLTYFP
#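 Material: stable MDM2–luciferase fusion reporter cells / Quantity: 2000 cells/well / Dosing: single 5 µM compound dose, 0.2% final DMSO / Buffer or medium: DMEM / Schedule: 4 h cell settling then 2 h compound exposure, 37 °C / Detection: luminescence with SteadyLite reagent, 15 min at room temperature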
# TNF death inh = inhibitors of TNF-alpha triggered necroptosis, primary screen, cell-based, Jurkat FADD-/-, single concentration. actives 0.068% (n = 220,000). Jurkat FADD-/- TNF necroptosis rescue, ATP luminescence, 24 h; 0 = TNF only, 100 = no-TNF cells. activation (protection from cell death), % at 10 µM. AID 463075, 2010;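 active = activation, meaning protection from cell death, of at least 50% relative to plate controls; inactive = activation below 50%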;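 also: necroptosis triggered by 40 ng/mL TNF-alpha added together with compound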
# HSV replic up = enhancers of HSV replication in host cells, fold increase, host cell viability | HSV replication augmentation in cells | maximum fold increase | actives 0.005% (n = 220,000) | AID 1956, 2009; in the data active = maximum fold increase above about 1.5; inconclusive = no clear call, values can overlap the other calls; tested in PC3 cells
# E-sel TNF inh = E-selectin induction blockers in HUVEC – imaging, immunofluorescence, high content, primary screen; HUVEC TNFa-induced E-selectin immunofluorescence; AID 1246, 2008; inhibition, % at 2 µM; actives 0.71% (n = 120,000);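 active = inhibition above the batch mean plus 3 SD, and confirmed as a hit on visual image review, cut at about 43% in these data; inconclusive = passes the inhibition cutoff but fails visual image review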;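 also: 0% = TNF-stimulated DMSO wells and 100% = unstimulated control wells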
# L929 necroptosis = inhibitors of zVAD-triggered necroptosis, primary screen, L929 cells | actives 0.38% (n = 220,000) | L929 zVAD necroptosis rescue, ATP luminescence, 24 h; with zVAD 60 µM | viability rescue, % at 10 µM | AID 1377, 2008;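 active = activation, scaled between plate controls, above about 75%, limit read from the data; inactive = activation under that limit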;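 also: 0% = zVAD with DMSO and 100% = DMSO alone without zVAD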
# * marks the source's active call; other numbers are inactive results; i = inactive; ? = inconclusive; · = no result shown. The list is not random: actives were taken first. Their share in the collection is about 0.89%.
SMILES,Mdm2 ligase inh,TNF death inh,HSV replic up,E-sel TNF inh,L929 necroptosis
O=C(Nc1ccc(S(=O)(=O)Nc2nccs2)cc1)c1ccc(S(=O)(=O)N2CCOCC2)cc1,-1,1,i,-5,3
O=[N+]([O-])c1ccccc1SN(Cc1ccccc1)c1ccccn1,5,2,i,·,0
CN(C)c1ncc(C2=C(Cl)C(=O)C(N3CCCC3)=C(Cl)C2=O)s1,·,-14,i,-8,32
N#CCc1ccc(NS(=O)(=O)c2cccs2)cc1,9,3,i,64*,5
CC(=O)N[C@@H](Cc1c[nH]c2ccccc12)C(=O)OCC(=O)NCc1ccc2c(c1)OCO2,-12,2,i,-34,3
C/C(=N\NC(=O)CC1N=C(Cc2ccccc2)NNC1=O)c1ccc(C)cc1 (configuration not stated),-14,-3,i,100*,0
COc1ccc(-c2nnn(CC(=O)NCc3ccccc3)n2)cc1OC,·,-1,i,25,-1
Cc1cnc(NC(=O)C2COc3ccccc3O2)s1 (configuration not stated),-6,76*,i,-32,1
COc1ccc2c(c1)C1CC(C)(NC(=O)C1S(=O)(=O)c1ccc(F)cc1)O2 (configuration not stated),2,-2,i,77*,1
Cc1ccc(N(CC(=O)O)C2SC(=O)NC2=O)cc1 (configuration not stated),-21,0,i,-18,0
CC(=O)NCCNC(=O)c1ccc(NC2=NC3CS(=O)(=O)CC3S2)cc1 (configuration not stated),4,2,i,·,1
COC(=O)c1cnc(SCc2ccc(C)cc2)n1C,-14,3,i,69*,0
NC(=O)COC(=O)CSc1ccc2ccccc2c1,-14,1,i,·,1
COc1ccc2[nH]c(=O)cc(C(=O)O)c2c1,0,1,i,·,4
O=C(Oc1nsnc1N1CCOCC1)N1CCOCC1,1,-1,i,77*,-1
C#CCN1C(=O)C(O)(CC(=O)c2cccc(OC)c2)c2ccccc21 (configuration not stated),-11,0,i,85*,0
CC(C)c1ccc(O)c(NC(=O)c2cncc(Br)c2)c1,-9,67*,i,·,0
C=CCN(CC=C)S(=O)(=O)c1ccc(NC(=S)NC(=O)/C=C/c2cccc3ccccc23)cc1,-3,0,i,68*,0
COCC(C)NC(=O)CCS(=O)(=O)c1nc(-c2ccc(OC)cc2)cc(C(F)(F)F)n1 (configuration not stated),-11,-19,i,83*,4
CCCCN1C(=O)/C(=C(/C#N)C(=O)N2CCCC2)c2ccccc21,·,-3,i,·,1
NC(=O)c1ccc(-n2nnnc2SCc2ccccc2)cc1,-32,0,i,·,1
Cc1occc1-c1nnc(SCc2nnc(-c3ccc(Cl)cc3)o2)n1C,-13,1,i,-34,0
COc1ccccc1C(=O)N=c1sc2c(C)ccc(OC)c2n1C,14,-5,i,·,1
Fc1ccccc1-c1ccc(/C=N/Nc2nc3ccccc3[nH]2)o1,-37,-2,i,·,1
O=C(O)/C=C/c1ccc2ccccc2n1,10,0,i,85*,-1
SMILES,Mdm2 ligase inh,TNF death inh,HSV replic up,E-sel TNF inh,L929 necroptosis
CN=C(Cc1ccccc1)C1=C(O)CC(C)(C)CC1=O,13,87*,i,·,53
O=S(=O)(NCC(c1ccco1)N1CCN(c2ccccc2)CC1)c1ccc(F)cc1 (configuration not stated),-12,-1,i,69*,0
CCCCc1ccc(NC(=S)NCCc2ccc(F)cc2)cc1,-10,-11,i,·,-1
O=c1cc(CO)oc(C(Nc2ccccn2)c2cccc(F)c2)c1O (configuration not stated),-26,1,i,-5,1
Cc1cc(NC(=O)NC(=O)c2cccc(OC(F)(F)C(F)F)c2)n[nH]1,-26,2,i,-14,0
COc1ccc(S(=O)(=O)Cc2ccc(C(=O)N3CCOCC3)o2)cc1,-18,1,i,95*,0
C/C=C/Cn1c(N2CCCCCC2)nc2c1c(=O)[nH]c(=O)n2C,-5,-2,·,74*,0
O=C(Oc1ccc(/C=N/Nc2ccccc2)cc1)c1ccccc1,1,-5,i,58*,0
CC(C)c1ccc2c(c1)C1(NN=C(c3ccccc3)S1)C(=O)N2 (configuration not stated),45*,-10,i,-36,1
N#Cc1nc(-c2ccc(F)cc2)oc1NCc1ccccc1,-1,1,i,·,0
COC(=O)c1ccc(/C=N/OCC(=O)NC2CCCCCCC2)cc1,-9,0,i,11,78*
COc1ccc(C(=O)NCCN2C(=O)S/C(=C\c3cccnc3)C2=O)cc1[N+](=O)[O-],-8,-8,i,·,0
COC(C(=O)Nc1cc([N+](=O)[O-])ccc1C)c1ccccc1 (configuration not stated),-14,4,i,·,0
O=C(CSc1nnc(CNc2ccc(F)cc2)o1)N1CCCc2ccccc21,-14,3,i,63*,2
Cc1ccc(S(=O)(=O)n2nccc2-c2c(-c3ccc(Cl)cc3)noc2C)cc1,-11,0,i,·,1
CS(=O)(=O)N1CCc2cc(-c3csc(NC(=O)Cc4cccs4)n3)ccc21,1,-12,i,93*,0
C/C(=N\O)C1CCCCC1,-8,2,i,·,1
CC(C)n1c(SCC(=O)N2c3ccccc3Sc3ccccc32)nc2c1c(=O)n(C)c(=O)n2C,-4,-10,i,·,0
O=C1CC(c2ccccc2)CC2=C1CN(C1CCCCC1)CN2 (configuration not stated),2,-6,i,70*,0
Cc1cccc(CN2CCC(CNC(=O)CSc3cc(=O)n(C)c4cc(Cl)ccc34)CC2)c1,·,-3,i,·,-1
Nc1nnc(SCC(=O)OCC(=O)c2ccccc2Br)s1,-35,1,i,·,0
CCCN1CCC(NC(=S)Nc2ccc(S(N)(=O)=O)cc2)CC1,-13,1,i,·,-1
CCc1ccc(C(=O)/C=C/NCc2ccc(F)cc2)cc1,-6,2,1.5*,3,3
CCc1ccc(-c2c(C)sc(NC(C)=O)c2C(N)=O)cc1,-2,-15,i,3,78*
CCOC(=O)N1CCC(N(CCOC)C(=O)Nc2ccc(Cl)cc2)CC1,-10,0,·,80*,8
CCCOc1ccc(NC(=O)C(=O)NCCCn2ccnc2)cc1,-5,-5,i,78*,2
Cc1cc(C)nc(SCNC(=O)c2ccc(F)cc2)n1,18,0,i,·,0
